Laboratory results reported in ChEMBL document CHEMBL4406821, “Novel dual inhibitors targeting CDK4 and VEGFR2 synergistically suppressed cancer progression and angiogenesis” (Eur J Med Chem, 2019).

Key:
[1] = target: CDK4/Cyclin D3 (Homo sapiens) (UniProt P11802+P30281); assay: Inhibition of recombinant full length human CDK4/Cyclin D3 using Rb-fragmen as substrate at 1 uM incubated for 40 mins by [gamma-33P]-ATP based radiometric assay relative to control; assay type: protein-complex assay
Summary of the method: (§1)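 Kinase panel profiling at 1 μM performed by Eurofins KinaseProfiler; percent inhibition reported as mean of two independent experiments.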

[2] = target: Vascular endothelial growth factor receptor 2 (Homo sapiens, UniProt P35968); assay: Inhibition of recombinant human VEGFR2 (790 to end residues) using myelin ba as substrate at 1 uM incubated for 40 mins by [gamma-33P]-ATP based radiometric assay relative to control; summary of the method: as §1
Sequence of Vascular endothelial growth factor receptor 2 (P35968 whole entry): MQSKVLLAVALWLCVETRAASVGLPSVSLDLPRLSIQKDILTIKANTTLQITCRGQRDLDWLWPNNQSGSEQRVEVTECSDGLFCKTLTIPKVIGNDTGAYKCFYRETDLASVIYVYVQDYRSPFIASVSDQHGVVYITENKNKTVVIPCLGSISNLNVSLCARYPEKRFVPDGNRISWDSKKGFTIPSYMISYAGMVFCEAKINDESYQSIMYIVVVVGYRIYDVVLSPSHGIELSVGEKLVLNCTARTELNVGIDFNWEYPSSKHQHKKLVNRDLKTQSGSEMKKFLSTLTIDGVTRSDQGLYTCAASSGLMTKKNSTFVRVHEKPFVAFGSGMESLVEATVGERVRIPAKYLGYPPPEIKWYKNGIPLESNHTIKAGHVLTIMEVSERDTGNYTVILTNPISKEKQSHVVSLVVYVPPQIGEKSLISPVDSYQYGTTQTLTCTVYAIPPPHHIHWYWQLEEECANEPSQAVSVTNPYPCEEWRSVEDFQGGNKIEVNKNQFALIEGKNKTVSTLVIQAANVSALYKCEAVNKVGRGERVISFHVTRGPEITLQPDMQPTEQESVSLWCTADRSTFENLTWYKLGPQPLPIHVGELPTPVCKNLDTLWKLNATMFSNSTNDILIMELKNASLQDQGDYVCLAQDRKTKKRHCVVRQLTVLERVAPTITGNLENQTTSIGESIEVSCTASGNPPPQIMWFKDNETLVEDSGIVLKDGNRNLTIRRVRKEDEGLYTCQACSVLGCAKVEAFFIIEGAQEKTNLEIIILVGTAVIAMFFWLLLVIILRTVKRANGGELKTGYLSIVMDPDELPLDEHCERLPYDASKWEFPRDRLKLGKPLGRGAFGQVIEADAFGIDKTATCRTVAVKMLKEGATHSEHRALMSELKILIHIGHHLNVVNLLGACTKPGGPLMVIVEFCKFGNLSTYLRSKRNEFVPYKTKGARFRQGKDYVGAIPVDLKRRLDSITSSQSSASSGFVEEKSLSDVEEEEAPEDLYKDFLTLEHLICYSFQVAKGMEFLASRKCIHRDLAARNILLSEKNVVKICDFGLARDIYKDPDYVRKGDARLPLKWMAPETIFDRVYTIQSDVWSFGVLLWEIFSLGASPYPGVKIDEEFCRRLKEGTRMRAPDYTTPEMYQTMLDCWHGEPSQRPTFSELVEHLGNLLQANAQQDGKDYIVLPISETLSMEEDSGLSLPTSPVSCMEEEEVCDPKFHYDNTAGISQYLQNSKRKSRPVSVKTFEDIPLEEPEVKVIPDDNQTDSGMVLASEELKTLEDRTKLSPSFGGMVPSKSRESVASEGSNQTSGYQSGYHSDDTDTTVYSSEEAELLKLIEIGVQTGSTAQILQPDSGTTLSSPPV

[3] = tested on: HeLa; assay: Antiproliferative activity against human HeLa cells assessed as reduction in cell viability measured after 72 hrs by CCK8 assay; assay type: functional, cell-based
Summary of the method: (§2)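 Cells were seeded at 3×10³ cells/well and exposed to a range of concentrations or vehicle for 72 h. Viability was read by CCK-8 at 450 nm, with DMSO as blank and five replicates per sample. IC50 was calculated from the dose-response.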

[4] = tested on: T47D; assay: Antiproliferative activity against human T47D cells assessed as reduction in cell viability measured after 72 hrs by CCK8 assay; assay type: functional, cell-based; summary of the method: as §2

Row | Structure (SMILES) | inhibition [1] | inhibition [2] | IC50 [3] | IC50 [4]
1 | CN(C)C(=O)c1cc2cnc(Nc3ccc(NC(=O)C4(C(=O)Nc5ccc(F)cc5)CC4)cc3)nc2n1C1CCCC1 |  | 0% |  | 
2 | CC(C)n1nnc2ccc(-c3nc(Nc4ccc(NC(=O)C5(C(=O)Nc6ccc(Cl)cc6)CC5)cc4)ncc3F)cc21 | 21% | 59% |  | 
3 | CC(C)n1nnc2ccc(-c3nc(Nc4ccc(NC(=O)C5(C(=O)Nc6cccc(Cl)c6)CC5)cc4)ncc3F)cc21 | 50% | 60% |  | 
4 | CC(C)n1nnc2ccc(-c3nc(Nc4ccc(NC(=O)C5(C(=O)Nc6cccc(C(F)(F)F)c6)CC5)cc4)ncc3F)cc21 | 13% | 46% |  | 
5 | CC(C)n1nnc2ccc(-c3nc(Nc4ccc(NC(=O)C5(C(=O)Nc6ccc(Br)cc6)CC5)cc4)ncc3F)cc21 | 24% | 52% |  | 
6 | CC(C)n1nnc2ccc(-c3nc(Nc4ccc(NC(=O)C5(C(=O)Nc6cccc(F)c6)CC5)cc4)ncc3F)cc21 | 79% | 69% |  | 
7 | CC(C)n1nnc2ccc(-c3nc(Nc4ccc(NC(=O)C5(C(=O)Nc6ccc(Cl)c(C(F)(F)F)c6)CC5)cc4)ncc3F)cc21 | 8% | 41% |  | 
8 | CC(C)n1nnc2ccc(-c3nc(Nc4ccc(NC(=O)C5(C(=O)Nc6ccc(C(F)(F)F)cc6)CC5)cc4)ncc3F)cc21 | 31% | 56% |  | 
9 | CC(C)n1nnc2ccc(-c3nc(Nc4ccc(NC(=O)C5(C(=O)Nc6ccc(F)cc6)CC5)cc4)ncc3F)cc21 | 69% | 84% |  | 
10 | CC(C)n1nnc2ccc(-c3nc(Nc4ccc(NC(=O)C5(C(=O)Nc6cccc(Br)c6)CC5)cc4)ncc3F)cc21 | 34% | 55% |  | 
11 | Cc1ccc(NC(=O)C2(C(=O)Nc3ccc(Nc4ncc(F)c(-c5ccc6nnn(C(C)C)c6c5)n4)cc3)CC2)cc1 | 81% | 78% |  | 
12 | Cc1cccc(NC(=O)C2(C(=O)Nc3ccc(Nc4ncc(F)c(-c5ccc6nnn(C(C)C)c6c5)n4)cc3)CC2)c1 | 75% | 73% |  | 

Results, then the molecule that gave them:

Row | inhibition [1] | inhibition [2] | IC50 [3] | IC50 [4] | Structure (SMILES)
13 | 37% | 74% |  |  | Cc1nc2c(F)cc(-c3nc(Nc4ccc(CNC(=O)C5(C(=O)Nc6ccc(C(F)(F)F)cc6)CC5)cc4)ncc3F)cc2n1C(C)C
14 | 31% | 80% |  |  | Cc1nc2c(F)cc(-c3nc(Nc4ccc(NC(=O)C5(C(=O)Nc6cccc(C(F)(F)F)c6)CC5)cc4)ncc3F)cc2n1C(C)C
15 | 97% | 95% | 178 nM | 202 nM | Cc1cccc(NC(=O)C2(C(=O)Nc3ccc(Nc4ncc(F)c(-c5cc(F)c6nc(C)n(C(C)C)c6c5)n4)cc3)CC2)c1
16 | 74% | 80% |  |  | Cc1nc2c(F)cc(-c3nc(Nc4ccc(NC(=O)C5(C(=O)Nc6ccc(C(F)(F)F)cc6)CC5)cc4)ncc3F)cc2n1C(C)C
17 | 96% | 90% | 106 nM | 29.3 nM | Cc1nc2c(F)cc(-c3nc(Nc4ccc(NC(=O)C5(C(=O)Nc6cccc(F)c6)CC5)cc4)ncc3F)cc2n1C(C)C
18 | 93% | 90% | 330 nM | 109 nM | Cc1nc2c(F)cc(-c3nc(Nc4ccc(CNC(=O)C5(C(=O)Nc6ccc(Br)cc6)CC5)cc4)ncc3F)cc2n1C(C)C
19 | 34% | 68% |  |  | Cc1nc2c(F)cc(-c3nc(Nc4ccc(NC(=O)C5(C(=O)Nc6ccc(Cl)c(C(F)(F)F)c6)CC5)cc4)ncc3F)cc2n1C(C)C
20 | 74% | 90% |  |  | Cc1nc2c(F)cc(-c3nc(Nc4ccc(NC(=O)C5(C(=O)Nc6cccc(Cl)c6)CC5)cc4)ncc3F)cc2n1C(C)C
21 | 97% | 95% | 252 nM | 771 nM | Cc1ccc(NC(=O)C2(C(=O)NCc3ccc(Nc4ncc(F)c(-c5cc(F)c6nc(C)n(C(C)C)c6c5)n4)cc3)CC2)cc1
22 | 90% | 91% | 597 nM | 120 nM | Cc1nc2c(F)cc(-c3nc(Nc4ccc(NC(=O)C5(C(=O)Nc6ccc(Br)cc6)CC5)cc4)ncc3F)cc2n1C(C)C
23 | 83% | 90% |  |  | Cc1nc2c(F)cc(-c3nc(Nc4ccc(NC(=O)C5(C(=O)Nc6cccc(Br)c6)CC5)cc4)ncc3F)cc2n1C(C)C
24 | 88% | 91% |  |  | Cc1nc2c(F)cc(-c3nc(Nc4ccc(CNC(=O)C5(C(=O)Nc6ccc(Cl)cc6)CC5)cc4)ncc3F)cc2n1C(C)C
25 | 98% | 91% | 191 nM | 25.5 nM | Cc1nc2c(F)cc(-c3nc(Nc4ccc(NC(=O)C5(C(=O)Nc6ccc(F)cc6)CC5)cc4)ncc3F)cc2n1C(C)C
26 | 76% | 74% |  |  | Cc1nc2c(F)cc(-c3nc(Nc4ccc(NC(=O)C5(C(=O)Nc6ccc(Cl)cc6)CC5)cc4)ncc3F)cc2n1C(C)C
27 | 51% | 57% |  |  | Cc1nc2c(F)cc(-c3nc(Nc4ccc(CNC(=O)C5(C(=O)Nc6ccc(Cl)c(C(F)(F)F)c6)CC5)cc4)ncc3F)cc2n1C(C)C
